From PubChem BioAssay
The full list was thinned out, with hits kept by preference.
ABCB1 block: ABCB1 efflux pump inhibitors, primary screen, cell-based, multiplex, flow cytometry, ABCG2 counter-screen; ATP-dependent translocase ABCB1 (Homo sapiens), P08183; CCRF-Adr cells, JC-1 efflux; inhibition, % at 6.6 µM; actives 0.067% (n = 190,000); AID 1326, 2008; in the data active = inhibition above about 40%;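 also: 0% = vehicle and 100% = reference inhibitor; higher value means more JC-1 retained so stronger ABCB1 efflux block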
ABCG2 block: ABCG2 efflux pump inhibitors, primary screen, multiplex with ABCB1, IgMXP3 cells, flow cytometry; inhibition, % at 6.6 µM; Broad substrate specificity ATP-binding cassette transporter ABCG2 (Homo sapiens), Q9UNQ0; actives 0.1% (n = 190,000); JC-1 efflux;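 active = inhibition above 80%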;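 also: 0% = DMSO and 100% = nicardipine control wells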
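Times: 10 min at 25 °C | Test system: Two drug-resistant human cell lines, ABCG2 and ABCB1 | Quantity: 3 million cells/mL final, two lines in 1:1 ratio | Signal: Flow cytometry, 530 nm JC-1 signal | Dosing: Compound at 6.6 µM | Controls: Nicardipine and DMSO wells | Reagent: JC-1 as fluorescent efflux pump substrate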
Avidin bead fluor: green autofluorescence of compounds with avidin beads – biophysical, 488/530 nm, flow cytometry, artefact control, profiling panel; compound fluorescence 488/530 nm; active compounds read high; actives 0.38% (n = 220,000); fluorescence (KMESF) at 10 µM; in the data active = fluorescence above about 47
GSH fluor: compound fluorescence on glutathione beads, profiling panel, artefact control, biophysical, 488/530 nm, flow cytometry. fluorescence (KMESF) at 10 µM. AID 1776, 2009. actives 0.25% (n = 190,000). GSH beads flow cytometry, compound fluorescence 488/530 nm; active compounds read high; in the data active = fluorescence above about 89;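 also: glutathione beads carrying GST-tagged Bcl family fusion proteins plus one bare bead set; values are compound well signal with DMSO vehicle wells as background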
Lmaj promast: Leishmania major promastigote growth inhibition, primary screen; Leishmania major promastigotes, resazurin fluorescence viability; inhibition, % at 10 µM; actives 9% (n = 200,000); AID 1063, 2008;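 also: promastigotes grown with compound for 44 hours at 28 °C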
PKD1 kinase inh: inhibitors of human PKD1 kinase, biochemical, fluorescence polarization. Serine/threonine-protein kinase D1 (Homo sapiens), Q15139. PKD1 kinase fluorescence polarization assay. inhibition, % (test concentration not listed). actives 0.056% (n = 200,000)
Active calls of the source: *; x = no result shown. Rule as the data show it, unless noted: active = inhibition above about 50%; inactive = the rest.

SMILES	ABCB1 block	ABCG2 block	Avidin bead fluor	GSH fluor	Lmaj promast	PKD1 kinase inh
c1csc(CN2CCNCC2)c1	0	1	25	10	-4	-3
CCC(=NCc1ccco1)c1c(O)n(C2CCCCC2)c(=O)[nH]c1=O	-2	0	4	27	60*	-18
CN1CCN(Cc2ccc(Br)s2)CC1	0	1	6	39	70*	-9
Cc1cccc(-n2c(=S)[nH]c3ccccc3c2=O)n1	0	0	12	12	-3	-2
C=CCN1C(=O)NC(=O)/C(=C/c2ccc(OC)c(CSc3ccccn3)c2)C1=O	-1	-2	32	8	-5	7
CC(=O)c1cccc(OCC(O)CN2CC=C(c3ccccc3)CC2)c1 (configuration not stated)	-2	-1	14	26	94*	-2
C=CCN1C(=O)NC(=O)/C(=C/C=C/c2ccccc2)C1=O	-1	-3	8	19	100*	4
O=C(COc1ccccc1)N1CCN(C2CC3CCC2C3)CC1 (configuration not stated)	0	-1	19	21	72*	-5
Cc1cccc(N2C(=O)NC(=O)C3(Cc4cc(C)ccc4N(C)C3)C2=O)c1 (configuration not stated)	0	27	14	39	-2	-4
CCOc1cc(/C=C2\C(=O)NC(=O)N(CCc3ccc(F)cc3)C2=O)ccc1O	x	x	10	x	x	x
CC1CCN(C(=O)CCl)CC1	0	-1	9	9	8	-2
O=c1[nH]c(=O)n(C2CCCCC2)c(O)c1C1NCCc2ccccc21 (configuration not stated)	-1	-3	6	261*	-8	-18
O=S(=O)(c1ccc(Cl)cc1)N1CN2CCN(C2)C1	0	0	8	48	8	1
CCCSc1nc(O)c(CC)c(=O)n1C(C)CC (configuration not stated)	0	-1	11	18	-4	-8
CN(C(=O)Oc1ccc(Cl)c2cccnc12)c1ccccc1	1	29	14	14	54*	-12
Cc1ccc(C(=O)N[C@@H](C)CN2C3=NC[C@H](Cc4ccccc4)N3C[C@H]2Cc2ccc(O)cc2)cc1Br	x	x	7	x	x	x
CCNC(=S)N1CCn2cccc2C1c1cccnc1 (configuration not stated)	0	1	11	14	70*	5
O=C1C2CCCN2C(c2cccnc2)N1c1cccc(Cl)c1 (configuration not stated)	-1	-2	6	18	-4	-15
Nc1cncc(C(=O)O)c1	2	16	8	13	0	7
OC(c1cccc(Cl)c1)(c1cccc(Cl)c1)C1CN2CCC1CC2 (configuration not stated)	1	1	12	12	100*	-5
C=CCn1c(O)c(/C=C2\C=Nc3ccccc32)c(=O)[nH]c1=O	x	x	3	x	x	x
CCOC(=O)C1(CCc2ccccc2)CCN(Cc2cccc3cnccc23)CC1	2	6	5	10	82*	0
CCN(CC)CCN=Cc1c(O)n(Cc2ccccc2)c(=O)[nH]c1=O	1	0	7	8	0	-1
CN1/C(=C\C=Nc2ccccc2)C(C)(C)c2ccccc21	3	10	34	23	98*	0
Cc1n[nH]c(C)c1CCN	0	0	59*	16	-1	-6
SMILES	ABCB1 block	ABCG2 block	Avidin bead fluor	GSH fluor	Lmaj promast	PKD1 kinase inh
COc1ccc(N/N=C/c2c(O)n(-c3ccc(C)c(C)c3)c(=O)[nH]c2=O)cc1	-8	-16	12	20	88*	1
CN1CCN(c2ccc(S(C)(=O)=O)cc2[N+](=O)[O-])CC1	x	1	17	10	54*	0
O=C(COC(=O)Cc1ccccc1)Nc1cc(S(=O)(=O)N2CCOCC2)ccc1N1CCCC1	1	5	15	7	47	-2
CCCCN1C(=O)/C(=C/c2ccc(N3CCCCCC3)cc2)C(=O)NC1=S	-1	-13	11	11	59*	-9
Cc1cc(Br)c(NC(=O)CN2CC=C(c3ccccc3)CC2)c(Br)c1	0	1	24	15	0	-2
Cc1cccc(CN(C)C)c1OC(=O)N(C)C	0	0	11	14	-3	0
O=C(Cc1ccccc1)N1CCN(CC2CC3C=CC2C3)CC1 (configuration not stated)	0	1	23	13	67*	-1
CCN(CC)c1ccc(CN2CC=C(c3ccc(F)cc3)CC2)cc1	1	5	13	14	96*	-11
Cc1cc(C=C2C(=O)NC(=S)NC2=O)c(C)n1C1CCCC1	1	8	9	16	63*	-3
COc1ccc(OC)c(N2C(=O)NC(=O)/C(=C/c3ccc([N+](=O)[O-])s3)C2=O)c1	-2	-5	10	18	97*	1
CSc1ccccc1C(=O)C1CCCN(Cc2ccncc2)C1 (configuration not stated)	1	2	3	14	71*	3
CCC(C)N1C(=O)/C(=C\c2cnc(N(C)C)nc2)C(=O)NC1=S (configuration not stated)	1	17	8	10	14	11
O=C(N/N=C/c1c(O)n(-c2ccccc2)c(=O)[nH]c1=O)c1ccncc1	0	-4	17	21	91*	6
CN1CCN(/N=C/c2c(O)n(C)c(=O)n(C)c2=O)CC1	-2	-5	9	17	-3	-8
Cc1cc(C)cc(N2C(=O)NC(=O)/C(=C/c3cccn3-c3ccc(Cl)cc3)C2=O)c1	-1	-7	6	9	98*	6
CCCCOc1ccc(CN2CCN(CC)CC2)cc1	0	2	9	13	86*	-1
O=C(Cc1ccccc1)N1CCN(CC2CC=CCC2)CC1 (configuration not stated)	0	1	5	14	81*	-2
COc1ccc(C(=O)CN2CCOCC2)cc1F	-1	-6	2	12	3	-7
